Experimental data: ChEMBL document CHEMBL4428038, “Overcoming chloroquine resistance in malaria: Design, synthesis and structure-activity relationships of novel chemoreversal agents” (Eur J Med Chem, 2016)
Active and inactive are the calls of the source. No cut-off for these calls is given here.

Legend:
Plasmodium falciparum [1] = experiment: Potentiation of chloroquine-induced antimalarial activity against chloroquine-sensitive Plasmodium falciparum 3D7 isolate MRA-102 assessed as reduction in chloroquine IC50 at 500 nM relative to chloroquine alone; type: functional
[2] = Resistance index, ratio of chloroquine IC50 for intermediate chloroquine-resistant Plasmodium falciparum 7G8 isolate MRA-154 CRT SVMNT haplotype mutant to chloroquine IC50 for chloroquine-sensitive Plasmodium falciparum 3D7 isolate MRA-102 at 500 nM
Summary of the method: (§1)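 Chloroquine IC50 was measured with the chemoreversal agent fixed at 500 nM in K1 or 7G8 and in sensitive 3D7 (means, n = 3). The resistance ratio is the chloroquine IC50 in K1 or 7G8 divided by the chloroquine IC50 in 3D7.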

[3] = tested on: T1, Chloroquine resistance transporter (Plasmodium falciparum), Q9N623 [K76T]; experiment: Inhibition of CRT K76T mutant in chloroquine-resistant Plasmodium falciparum Dd2 isolate MRA-156 assessed as reversal of chloroquine resistance by measuring reduction in chloroquine IC50 at 500 nM relative to chloroquine alone
T1 sequence (whole entry): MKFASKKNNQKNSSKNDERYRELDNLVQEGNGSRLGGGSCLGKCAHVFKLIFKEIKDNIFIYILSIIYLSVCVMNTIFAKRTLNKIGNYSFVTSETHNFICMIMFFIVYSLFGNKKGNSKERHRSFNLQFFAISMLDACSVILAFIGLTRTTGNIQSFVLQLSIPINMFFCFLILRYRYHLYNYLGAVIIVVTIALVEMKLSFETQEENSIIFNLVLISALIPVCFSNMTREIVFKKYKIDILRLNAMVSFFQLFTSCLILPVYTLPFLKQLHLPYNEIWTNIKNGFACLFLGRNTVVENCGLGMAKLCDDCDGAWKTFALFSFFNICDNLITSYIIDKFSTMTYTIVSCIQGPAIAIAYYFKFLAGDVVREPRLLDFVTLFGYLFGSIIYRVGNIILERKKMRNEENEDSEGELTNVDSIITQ

Plasmodium falciparum K1 = experiment: Inhibition of CRT CVIET haplotype mutant in Plasmodium falciparum K1 isolate MRA-159 infected in erythrocytes assessed as chloroquine-coumarin probe accumulation at 10 uM after 10 hrs by Hoechst 33342 staining based flow cytometry (reference value: 35.57 +/- 3.84%); type: cell-based; set-up: scale not given: the % may be the effect or the level left
Summary of the method: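 Infected erythrocyte cultures at 2.5% hematocrit and 7–12% parasitemia, synchronized to late-ring/early-trophozoite stage, were incubated with chloroquine-coumarin probe plus test agent for 10 h at 37 C. Cells were then washed, resuspended in PBS and read by flow cytometry (405 nm excitation, 450/50 filter). Hoechst-stained duplicate wells set parasitemia. Uptake = % infected erythrocytes fluorescent. Controls: PBS (negative), desipramine and parent compound (positive). ≥3 independent experiments; mean ± SEM.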

[4] = Therapeutic index, ratio of IC50 for TAMH to EC50 for chloroquine-resistant Plasmodium falciparum K1 isolate MRA-159 CRT CVIET haplotype mutant; type: toxicity; conditions: mouse, TAMH cells; read-out: Ratio IC50/EC50
Summary of the method: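 Host-cell IC50 was measured by ATP-luminescence viability assay in TAMH hepatocytes (mean of n = 4 independent determinations) or AC10 cardiomyocytes. Each IC50 was divided by the K1 EC50, the concentration of chemoreversal agent that halves the chloroquine concentration needed for 50% parasite inhibition.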

Plasmodium falciparum [5] = experiment: Intrinsic antimalarial activity against chloroquine-resistant Plasmodium falciparum NHP4559 harboring CRT K76T mutant assessed as reduction in parasite viability at 500 nM; type: functional, organism-based
Plasmodium falciparum [6] = experiment: Intrinsic antimalarial activity against chloroquine-sensitive Plasmodium falciparum 3D7 isolate MRA-102 assessed as reduction in parasite viability at 500 nM; type: functional, organism-based
Plasmodium falciparum [7] = experiment: Intrinsic antimalarial activity against chloroquine/artemisinin-resistant Plasmodium falciparum NHP4773 harboring CRT K76T mutant assessed as reduction in parasite viability at 500 nM; type: functional, organism-based
[8] = Permeability of compound incubated for 16 hrs at pH 7.4 by PAMPA; type: ADME; conditions: read-out: Peff
[9] = tested on: T1, Chloroquine resistance transporter (Plasmodium falciparum), Q9N623 [K76T]; experiment: Inhibition of CRT K76T mutant in chloroquine-resistant Plasmodium falciparum NHP4559 assessed as reversal of chloroquine resistance by measuring reduction in chloroquine IC50 at 500 nM relative to chloroquine alone
TAMH = experiment: Cytotoxicity against TAMH assessed as reduction in cell viability by CellTiter-Glo assay; type: cell-based; conditions: Mus musculus
Summary of the method: (§2)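 For TAMH (hepatocyte line) and AC10 (cardiomyocyte line), viability was read by ATP luminescence (CellTiter-Glo), and the value reported is IC50.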

Plasmodium falciparum [10] = experiment: Intrinsic antimalarial activity against chloroquine-sensitive Plasmodium falciparum HB3 isolate MRA-155 assessed as reduction in parasite viability at 500 nM; type: functional, organism-based
Plasmodium falciparum [11] = experiment: Intrinsic antimalarial activity against chloroquine/artemisinin-resistant Plasmodium falciparum ARS233 harboring CRT K76T mutant assessed as reduction in parasite viability at 500 nM; type: functional, organism-based
[12] = Cytotoxicity against human AC10 cells assessed as reduction in cell viability by CellTiter-Glo assay; type: cell-based; summary of the method: as §2
Plasmodium falciparum [13] = experiment: Intrinsic antimalarial activity against chloroquine-resistant Plasmodium falciparum Dd2 isolate MRA-156 harboring CRT K76T mutant assessed as reduction in parasite viability at 500 nM; type: functional, organism-based
[14] = Resistance index, ratio of EC50 for intermediate chloroquine-resistant Plasmodium falciparum 7G8 isolate MRA-154 CRT SVMNT haplotype mutant to EC50 for chloroquine-sensitive Plasmodium falciparum 3D7 isolate MRA-102
Summary of the method: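 EC50 is the concentration of chemoreversal agent that halves the chloroquine concentration needed to inhibit survival of half the parasites. It was derived from dose-dependent shifts in chloroquine IC50, measured in 7G8 and 3D7. The index is the 7G8 EC50 divided by the 3D7 EC50.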

[15] = Inhibition of CRT CVIET haplotype mutant in chloroquine-resistant Plasmodium falciparum K1 isolate MRA-159 assessed as reversal of chloroquine resistance by measuring reduction in chloroquine IC50 relative to chloroquine alone
Summary of the method: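 Chloroquine IC50 was determined in the presence of a fixed 500 nM chemoreversal agent, against chloroquine alone. The RMI is the ratio of chloroquine IC50 with agent to chloroquine IC50 alone. Mean of n = 3; two-tailed t test versus chloroquine without agent.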

[16] = Resistance index, ratio of chloroquine IC50 for chloroquine-resistant Plasmodium falciparum K1 isolate MRA-159 CRT CVIET haplotype mutant to chloroquine IC50 for chloroquine-sensitive Plasmodium falciparum 3D7 isolate MRA-102 at 500 nM; summary of the method: as §1
Plasmodium falciparum [17] = experiment: Intrinsic antimalarial activity against chloroquine/artemisinin-resistant Plasmodium falciparum ARS272 harboring CRT K76T mutant assessed as reduction in parasite viability at 500 nM; type: functional, organism-based
[18] = tested on: T1, Chloroquine resistance transporter (Plasmodium falciparum), Q9N623 [K76T]; experiment: Inhibition of CRT K76T mutant in chloroquine/artemisinin-resistant Plasmodium falciparum NHP4773 assessed as reversal of chloroquine resistance by measuring reduction in chloroquine IC50 at 500 nM relative to chloroquine alone
Plasmodium falciparum [19] = experiment: Intrinsic antimalarial activity against chloroquine-resistant Plasmodium falciparum K1 isolate MRA-159 harboring CRT CVIET haplotype mutant assessed as reduction in parasite viability at 500 nM; type: functional, organism-based
Plasmodium falciparum [20] = experiment: Potentiation of chloroquine-induced antimalarial activity against chloroquine-sensitive Plasmodium falciparum HB3 isolate MRA-155 assessed as reduction in chloroquine IC50 at 500 nM relative to chloroquine alone; type: functional

**Q.** For c1ccc(CN[C@@H]2C3CCN(CC3)[C@@H]2Cc2ccccc2)cc1 (relative stereo), which “Ratio IC50” value (Plasmodium falciparum [1]) is on record?
**A.** 1.26

**Q.** And the Ratio IC50 [2]?
**A.** 3.9

**Q.** What about the Ratio IC50 [3] of the same molecule?
**A.** 0.6

**Q.** And the Activity (Plasmodium falciparum K1)?
**A.** 83.4%

**Q.** And the selectivity ratio [4]?
**A.** > 588

**Q.** And the Activity (Plasmodium falciparum [5])?
**A.** inactive

**Q.** And the Activity (Plasmodium falciparum [6])?
**A.** inactive

**Q.** And the Activity (Plasmodium falciparum [7])?
**A.** inactive

**Q.** And the Papp at 16 h [8]?
**A.** 14.5 ×10⁻⁶ cm/s

**Q.** And the Ratio IC50 [9]?
**A.** 0.47

**Q.** And the IC50 (TAMH)?
**A.** > 100 µM

**Q.** And the Activity (Plasmodium falciparum [10])?
**A.** inactive

**Q.** What about the Activity (Plasmodium falciparum [11]) of the same molecule?
**A.** inactive

**Q.** And the IC50 [12]?
**A.** 71.5 µM

**Q.** And the Activity (Plasmodium falciparum [13])?
**A.** inactive

**Q.** What about the Ratio EC50 [14] of the same molecule?
**A.** 2

**Q.** What about the EC50 [15] of the same molecule?
**A.** 0.17 µM

**Q.** What about the Ratio IC50 [16] of the same molecule?
**A.** 6.4

**Q.** And the Activity (Plasmodium falciparum [17])?
**A.** inactive

**Q.** What about the Ratio IC50 [18] of the same molecule?
**A.** 0.45

**Q.** And the Activity (Plasmodium falciparum [19])?
**A.** inactive

**Q.** And the “Ratio IC50” value (Plasmodium falciparum [20])?
**A.** 1.12
